From ChEMBL document CHEMBL4330069, “Boosting the efficacy of anti-MRSA β-lactam antibiotics via an easily accessible, non-cytotoxic and orally bioavailable FtsZ inhibitor” (Eur J Med Chem, 2019)
≈ marks a conversion by molar mass, not a printed value.

Columns and labels:
Staphylococcus aureus [1] = experiment: Antibacterial activity against Staphylococcus aureus ATCC 29213 harboring FtsZ 128 mutation after 20 hrs; type: functional; conditions: ATCC 29213, 20 h
How it was run: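 Broth microdilution MIC per CLSI guidelines, compounds dissolved in DMSO. Resistant mutants were selected by serial passage of ATCC 29213 in LB at 37 °C with shaking at 250 rpm. Each 20 h culture started at half the MIC, and the concentration was doubled at each transfer. Growth inhibition was read by eye, in duplicate.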

Staphylococcus aureus [2] = experiment: Antibacterial activity against multidrug-resistant Staphylococcus aureus isolate 256 by broth microdilution assay; type: functional
How it was run: (§1)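 Broth microdilution MIC per CLSI guidelines against clinical MRSA isolates, for β-lactams and test compound alone and in combination. Compounds were dissolved in DMSO. Growth was read by eye, in duplicate. FIC index = FIC(compound) + FIC(drug); synergy defined as FIC index ≤0.5.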

Staphylococcus aureus [3] = experiment: Synergistic antibacterial activity against multidrug-resistant Staphylococcus aureus isolate 1136 in presence of amoxicillin by broth microdilution assay; type: functional; how it was run: as §1
Staphylococcus aureus [4] = experiment: Synergistic antibacterial activity against multidrug-resistant Staphylococcus aureus isolate 2919 in presence of amoxicillin by broth microdilution assay; type: functional
How it was run: (§2)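 CLSI broth microdilution on clinical MRSA isolates. MICs were measured for the β-lactam alone, the test agent alone and the two combined. Compounds were dissolved in DMSO, and growth inhibition was scored by eye. FIC index is the sum, over both agents, of MIC in combination divided by MIC alone. An FIC index ≤0.5 was taken as synergy.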

Staphylococcus aureus [5] = experiment: Synergistic antibacterial activity against multidrug-resistant Staphylococcus aureus isolate 254 in presence of methicillin by broth microdilution assay; type: functional; how it was run: as §2
Staphylococcus aureus [6] = experiment: Synergistic antibacterial activity against multidrug-resistant Staphylococcus aureus isolate 1136 in presence of methicillin by broth microdilution assay; type: functional
How it was run: (§3)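 Clinical MRSA isolate panel; compound and β-lactam tested alone and in combination by CLSI broth microdilution, compounds dissolved in DMSO, growth inhibition scored by eye, run in duplicate. FIC index = FIC(compound) + FIC(drug), each the MIC in combination divided by the MIC alone; an index ≤ 0.5 was called synergy.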

Staphylococcus aureus [7] = experiment: Synergistic antibacterial activity against multidrug-resistant Staphylococcus aureus isolate 2516 in presence of methicillin by broth microdilution assay; type: functional; how it was run: as §2
Staphylococcus aureus [8] = experiment: Synergistic antibacterial activity against multidrug-resistant Staphylococcus aureus isolate 1749 in presence of methicillin by broth microdilution assay; type: functional; how it was run: as §3
Staphylococcus aureus [9] = experiment: Synergistic antibacterial activity against multidrug-resistant Staphylococcus aureus isolate 3580 in presence of methicillin by broth microdilution assay; type: functional
Staphylococcus aureus [10] = experiment: Synergistic antibacterial activity against multidrug-resistant Staphylococcus aureus isolate 3332 in presence of cefuroxime by broth microdilution assay; type: functional; how it was run: as §2
Staphylococcus aureus [11] = experiment: Synergistic antibacterial activity against multidrug-resistant Staphylococcus aureus isolate 2895 in presence of cefuroxime by broth microdilution assay; type: functional; how it was run: as §2
Staphylococcus aureus [12] = experiment: Synergistic antibacterial activity against multidrug-resistant Staphylococcus aureus isolate 2919 in presence of cefuroxime by broth microdilution assay; type: functional; how it was run: as §2
Staphylococcus aureus [13] = experiment: Synergistic antibacterial activity against multidrug-resistant Staphylococcus aureus isolate 3580 in presence of cefuroxime by broth microdilution assay; type: functional
Staphylococcus aureus [14] = experiment: Synergistic antibacterial activity against multidrug-resistant Staphylococcus aureus isolate 2490 in presence of meropenem by broth microdilution assay; type: functional; how it was run: as §3
Staphylococcus aureus [15] = experiment: Synergistic antibacterial activity against multidrug-resistant Staphylococcus aureus isolate 3589 in presence of meropenem by broth microdilution assay; type: functional
Staphylococcus aureus [16] = experiment: Synergistic antibacterial activity against multidrug-resistant Staphylococcus aureus isolate 1717 in presence of meropenem by broth microdilution assay; type: functional; how it was run: as §3
Staphylococcus aureus [17] = experiment: Synergistic antibacterial activity against multidrug-resistant Staphylococcus aureus isolate 774 in presence of meropenem by broth microdilution assay; type: functional
Staphylococcus aureus [18] = experiment: Synergistic antibacterial activity against multidrug-resistant Staphylococcus aureus isolate 3332 assessed as fractional Inhibitory concentration index in presence of methicillin by broth microdilution assay; type: functional
Staphylococcus aureus [19] = experiment: Synergistic antibacterial activity against multidrug-resistant Staphylococcus aureus isolate 2516 assessed as fractional Inhibitory concentration index in presence of methicillin by broth microdilution assay; type: functional
How it was run: (§4)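 CLSI broth microdilution run on clinical MRSA isolates with each β-lactam alone, the test agent alone, and the two combined; agents dissolved in DMSO. Growth inhibition was read by eye. FIC index = FIC(compound) + FIC(β-lactam), where each FIC is the MIC in combination divided by the MIC alone. An index ≤0.5 was taken as synergy.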

Staphylococcus aureus [20] = experiment: Synergistic antibacterial activity against multidrug-resistant Staphylococcus aureus isolate 417 assessed as fractional Inhibitory concentration index in presence of cloxacillin by broth microdilution assay; type: functional
Staphylococcus aureus [21] = experiment: Synergistic antibacterial activity against multidrug-resistant Staphylococcus aureus isolate 1136 assessed as fractional Inhibitory concentration index in presence of cefuroxime by broth microdilution assay; type: functional; how it was run: as §4
Staphylococcus aureus [22] = experiment: Synergistic antibacterial activity against multidrug-resistant Staphylococcus aureus isolate 1344 assessed as fractional Inhibitory concentration index in presence of meropenem by broth microdilution assay; type: functional; how it was run: as §4
Staphylococcus aureus [23] = experiment: Synergistic antibacterial activity against multidrug-resistant Staphylococcus aureus isolate 256 assessed as fractional Inhibitory concentration index in presence of meropenem by broth microdilution assay; type: functional
[24] = Tmax in Sprague-Dawley rat at 50 mg/kg, po by UPLC-MS/MS analysis; type: ADME, organism-based; conditions: in vivo

Compound `CCCCCCCCCNc1ccc(F)c(C(N)=O)c1F` has an MIC (Staphylococcus aureus [1]) of 128 µg/mL (≈ 429 µM), an MIC (Staphylococcus aureus [2]) of 1020 µg/mL (≈ 3430 µM) and an MIC (Staphylococcus aureus [3]) of 16 µg/mL. For the same compound, the MIC (Staphylococcus aureus [4]) was 8 µg/mL, the MIC (Staphylococcus aureus [5]) was 4 µg/mL and the MIC (Staphylococcus aureus [6]) was 4 µg/mL. It also gave an MIC (Staphylococcus aureus [7]) of 4 µg/mL, an MIC (Staphylococcus aureus [8]) of 2 µg/mL and an MIC (Staphylococcus aureus [9]) of 2 µg/mL. For the same compound, the MIC (Staphylococcus aureus [10]) was 2 µg/mL, the MIC (Staphylococcus aureus [11]) was 4 µg/mL and the MIC (Staphylococcus aureus [12]) was 2 µg/mL. It also gave an MIC (Staphylococcus aureus [13]) of 2 µg/mL, an MIC (Staphylococcus aureus [14]) of 4 µg/mL and an MIC (Staphylococcus aureus [15]) of 4 µg/mL. For the same compound, the MIC (Staphylococcus aureus [16]) was 2 µg/mL, the MIC (Staphylococcus aureus [17]) was 4 µg/mL and the “fractional inhibitory concentration index (FICI)” value (Staphylococcus aureus [18]) was 0.3. The “fractional inhibitory concentration index (FICI)” value (Staphylococcus aureus [19]) was 0.2, the “fractional inhibitory concentration index (FICI)” value (Staphylococcus aureus [20]) was 0.1 and the “fractional inhibitory concentration index (FICI)” value (Staphylococcus aureus [21]) was 0.1. The “fractional inhibitory concentration index (FICI)” value (Staphylococcus aureus [22]) was 2, the “fractional inhibitory concentration index (FICI)” value (Staphylococcus aureus [23]) was 4 and the Tmax [24] was 2 h.
